Test results reported in BindingDB's records for doi:10.1016/j.ejmech.2016.07.006 (Csir-Indian Institute of Integrative Medicine, 2016).

Tests used:
[1] = molecular target: T1, Phosphatidylinositol 4,5-bisphosphate 3-kinase catalytic subunit delta isoform (Homo sapiens, UniProt O00329); assay: Inhibition of PI3Kdelta (unknown origin) using diC8 PIP2 as substrate after 120 mins by ADP-glo assay
T1 sequence (O00329 whole entry): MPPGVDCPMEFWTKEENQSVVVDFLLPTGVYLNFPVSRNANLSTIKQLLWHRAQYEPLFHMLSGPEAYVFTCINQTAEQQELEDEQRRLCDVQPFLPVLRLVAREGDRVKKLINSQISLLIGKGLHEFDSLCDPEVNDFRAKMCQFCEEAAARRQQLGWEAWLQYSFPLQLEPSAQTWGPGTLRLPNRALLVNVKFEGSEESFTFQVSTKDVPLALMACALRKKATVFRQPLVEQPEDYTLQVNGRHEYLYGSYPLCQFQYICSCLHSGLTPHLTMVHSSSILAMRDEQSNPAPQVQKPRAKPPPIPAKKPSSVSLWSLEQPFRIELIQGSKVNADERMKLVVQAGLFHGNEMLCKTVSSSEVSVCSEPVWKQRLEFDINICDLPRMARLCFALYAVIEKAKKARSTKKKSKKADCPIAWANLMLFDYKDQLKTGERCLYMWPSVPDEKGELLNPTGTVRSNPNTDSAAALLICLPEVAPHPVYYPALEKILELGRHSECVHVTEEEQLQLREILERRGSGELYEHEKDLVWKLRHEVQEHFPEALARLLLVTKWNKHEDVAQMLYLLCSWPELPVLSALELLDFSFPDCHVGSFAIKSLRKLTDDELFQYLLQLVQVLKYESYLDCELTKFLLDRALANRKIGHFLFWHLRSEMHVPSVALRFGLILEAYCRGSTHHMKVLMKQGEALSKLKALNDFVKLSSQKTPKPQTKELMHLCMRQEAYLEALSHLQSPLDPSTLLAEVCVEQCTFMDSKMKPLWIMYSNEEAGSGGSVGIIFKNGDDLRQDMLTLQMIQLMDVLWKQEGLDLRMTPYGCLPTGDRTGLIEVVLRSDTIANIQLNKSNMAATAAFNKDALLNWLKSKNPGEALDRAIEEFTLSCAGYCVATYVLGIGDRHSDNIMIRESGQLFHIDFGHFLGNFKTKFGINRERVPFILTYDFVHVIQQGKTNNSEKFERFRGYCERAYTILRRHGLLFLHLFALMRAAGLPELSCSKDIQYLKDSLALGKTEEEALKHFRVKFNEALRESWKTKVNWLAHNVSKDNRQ
Procedure, shortened: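 Delta isoform reacted 120 min in glycine-NaOH pH 8.5 buffer (50 mM KCl, 2.5 mM MgCl2, 1 mM DTT, 0.05% CHAPS) with 0.01 mM ATP and 0.05 mM diC8 PIP2; ADP formed detected by ADP-Glo (40 min) plus detection buffer (40 min) luminescence. Dundee profiling centre.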

[2] = molecular target: Phosphatidylinositol 4,5-bisphosphate 3-kinase catalytic subunit beta isoform (Homo sapiens, UniProt P42338); assay: Inhibition of PI3Kbeta (unknown origin) using diC8 PIP2 as substrate after 60 mins by ADP-glo assay
Chain of Phosphatidylinositol 4,5-bisphosphate 3-kinase catalytic subunit beta isoform (P42338 whole entry, canonical isoform): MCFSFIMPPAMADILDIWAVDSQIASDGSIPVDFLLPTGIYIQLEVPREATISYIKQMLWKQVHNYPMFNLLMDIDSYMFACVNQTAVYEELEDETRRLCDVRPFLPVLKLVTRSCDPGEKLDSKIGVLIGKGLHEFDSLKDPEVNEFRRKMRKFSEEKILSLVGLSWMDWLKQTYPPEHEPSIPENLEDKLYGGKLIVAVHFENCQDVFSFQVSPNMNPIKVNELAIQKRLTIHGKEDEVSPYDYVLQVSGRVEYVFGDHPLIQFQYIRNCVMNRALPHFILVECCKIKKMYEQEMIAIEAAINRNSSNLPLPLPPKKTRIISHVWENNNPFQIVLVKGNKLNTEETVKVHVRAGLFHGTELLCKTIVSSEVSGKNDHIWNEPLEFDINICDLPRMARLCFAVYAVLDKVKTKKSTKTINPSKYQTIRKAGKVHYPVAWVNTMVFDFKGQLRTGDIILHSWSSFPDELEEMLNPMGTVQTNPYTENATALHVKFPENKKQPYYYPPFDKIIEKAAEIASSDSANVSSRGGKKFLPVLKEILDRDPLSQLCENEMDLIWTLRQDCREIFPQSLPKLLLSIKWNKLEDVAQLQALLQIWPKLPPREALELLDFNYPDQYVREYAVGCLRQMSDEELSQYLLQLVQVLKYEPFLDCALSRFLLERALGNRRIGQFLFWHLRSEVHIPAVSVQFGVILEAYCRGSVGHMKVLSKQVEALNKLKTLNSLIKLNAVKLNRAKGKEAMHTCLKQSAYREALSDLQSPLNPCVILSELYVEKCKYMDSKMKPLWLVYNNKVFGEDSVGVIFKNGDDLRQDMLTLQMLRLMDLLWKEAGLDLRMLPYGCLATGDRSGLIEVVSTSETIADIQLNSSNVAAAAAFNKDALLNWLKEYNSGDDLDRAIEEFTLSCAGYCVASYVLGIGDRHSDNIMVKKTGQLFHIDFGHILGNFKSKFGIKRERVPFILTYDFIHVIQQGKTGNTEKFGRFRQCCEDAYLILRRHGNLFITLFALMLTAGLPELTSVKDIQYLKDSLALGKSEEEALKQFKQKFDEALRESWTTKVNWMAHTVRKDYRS

[3] = molecular target: Phosphatidylinositol 4,5-bisphosphate 3-kinase catalytic subunit alpha isoform (Homo sapiens, UniProt P42336); assay: Inhibition of PI3Kalpha (unknown origin) using diC8 PIP2 as substrate after 80 mins by ADP-glo assay
Chain of Phosphatidylinositol 4,5-bisphosphate 3-kinase catalytic subunit alpha isoform (P42336 whole entry, canonical isoform): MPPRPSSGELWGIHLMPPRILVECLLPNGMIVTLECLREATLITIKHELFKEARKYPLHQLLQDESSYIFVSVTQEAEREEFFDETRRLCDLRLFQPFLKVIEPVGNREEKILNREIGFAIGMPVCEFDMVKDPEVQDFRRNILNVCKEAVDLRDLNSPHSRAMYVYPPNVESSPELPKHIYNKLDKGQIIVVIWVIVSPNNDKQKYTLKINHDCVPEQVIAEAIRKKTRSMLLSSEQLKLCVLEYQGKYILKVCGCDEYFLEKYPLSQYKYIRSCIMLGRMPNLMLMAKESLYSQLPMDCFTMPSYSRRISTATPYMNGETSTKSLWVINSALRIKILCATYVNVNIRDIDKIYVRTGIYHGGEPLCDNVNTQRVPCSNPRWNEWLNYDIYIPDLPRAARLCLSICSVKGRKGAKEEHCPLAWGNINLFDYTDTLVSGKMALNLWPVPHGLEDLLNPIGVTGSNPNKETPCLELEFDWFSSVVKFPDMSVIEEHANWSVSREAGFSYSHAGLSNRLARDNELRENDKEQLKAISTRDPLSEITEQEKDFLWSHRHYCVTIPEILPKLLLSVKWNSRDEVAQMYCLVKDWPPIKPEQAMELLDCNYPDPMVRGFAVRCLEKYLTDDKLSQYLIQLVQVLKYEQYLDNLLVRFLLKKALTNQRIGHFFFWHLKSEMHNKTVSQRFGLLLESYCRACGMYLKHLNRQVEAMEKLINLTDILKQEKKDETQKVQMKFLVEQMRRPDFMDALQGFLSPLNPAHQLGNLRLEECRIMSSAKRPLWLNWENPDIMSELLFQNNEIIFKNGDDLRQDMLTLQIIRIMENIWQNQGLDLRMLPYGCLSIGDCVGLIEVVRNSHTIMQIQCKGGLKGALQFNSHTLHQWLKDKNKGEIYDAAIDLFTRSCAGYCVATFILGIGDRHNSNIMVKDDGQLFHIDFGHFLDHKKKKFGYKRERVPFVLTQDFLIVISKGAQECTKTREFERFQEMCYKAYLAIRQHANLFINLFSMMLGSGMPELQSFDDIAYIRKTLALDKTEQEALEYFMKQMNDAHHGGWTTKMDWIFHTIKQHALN

| SMILES | IC50 [1] | IC50 [2] | IC50 [3] |
| --- | --- | --- | --- |
| N#CCc1ccc(Nc2ncnc3ccc(-c4ccc5c(c4)OCO5)cc23)cc1 | > 10 µM | > 10 µM | – |
| N#CCc1ccc(Nc2ncnc3ccc(-c4cncc5ccccc45)cc23)cc1 | – | > 20 µM | – |
| N#CCc1ccc(Nc2ncnc3ccc(-c4ccc5c(c4)OCCO5)cc23)cc1 | > 10 µM | > 10 µM | – |
| N#CCc1ccc(Nc2ncnc3ccc(-c4cccc([N+](=O)[O-])c4)cc23)cc1 | > 10 µM | > 10 µM | – |
| N#CCc1ccc(Nc2ncnc3ccc(-c4ccncc4)cc23)cc1 | > 10 µM | > 10 µM | – |
| CC(=O)c1ccc(-c2ccc3ncnc(Nc4ccc(CC#N)cc4)c3c2)cc1 | > 10 µM | > 10 µM | – |
| C=Cc1ccc(-c2ccc3ncnc(Nc4ccc(CC#N)cc4)c3c2)cc1 | > 10 µM | > 10 µM | > 10 µM |
| N#CCc1ccc(Nc2ncnc3ccc(-c4ccc5[nH]ccc5c4)cc23)cc1 | > 10 µM | > 10 µM | – |
